# Calls of active or inactive are those of the source. No cut-off for these calls is given here.
# System: Escherichia coli
# Test: Antibacterial activity against Escherichia coli at 5 mM incubated for 18 hrs by AlamarBlue assay
# Type: functional, organism-based
# Conditions: not given
row,Structure (SMILES),Activity
1,CC[C@H](/C=C/[C@@H](C)[C@H]1CC[C@H]2[C@@H]3CC=C4C[C@@H](O)CC[C@]4(C)[C@H]3CC[C@]12C)C(C)C,inactive
2,COc1ccc(C(=O)C(C)c2ccc(O)cc2)c(O)c1 (centres undefined),inactive
3,CO[C@@H]1[C@H](OC(=O)c2ccccc2)C=C[C@@H](O)[C@@]1(O)COC(=O)c1ccccc1,inactive
4,COc1c(Cc2ccccc2O)c(O)c(Cc2ccccc2O)c(O)c1C(=O)CCc1ccccc1,inactive
5,CC[C@H](CC[C@@H](C)[C@H]1CC[C@H]2[C@@H]3CC=C4C[C@@H](O)CC[C@]4(C)[C@H]3CC[C@]12C)C(C)C,inactive
6,CO[C@H]1C=C[C@@H](OC(=O)c2ccccc2)[C@@H](OC)[C@]1(O)COC(=O)c1ccccc1,inactive
7,COc1ccccc1COC(=O)c1ccccc1,inactive
8,CC(=O)O[C@@H]1C=C[C@@H](OC(=O)c2ccccc2)[C@H](O)[C@]1(O)COC(=O)c1ccccc1,inactive
9,COc1cc(O)cc(O)c1C(=O)CCc1ccccc1,inactive
10,CO[C@H]1[C@H](OC(=O)c2ccccc2)C=C[C@H](Cl)[C@]1(O)COC(=O)c1ccccc1,inactive
11,O=C(OCc1ccccc1)c1ccccc1,inactive
12,COc1cc(O)c(Cc2ccccc2O)c(O)c1C(=O)CCc1ccccc1 [UVARETIN],inactive

# System: Bacillus subtilis
# Test: Antibacterial activity against Bacillus subtilis incubated for 18 hrs by AlamarBlue assay
# Type: functional
# Conditions: not given
row,Structure (SMILES),MIC [µM]
1,COc1cc(O)c(Cc2ccccc2O)c(O)c1C(=O)CCc1ccccc1 [UVARETIN],18

# System: MCF7
# Test: Cytotoxicity against human MCF7 cells after 24 hrs by PrestoBlue cell viability reagent based assay
# Type: functional
# Conditions: MCF7, 24 h
# In short: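 MCF-7 cells were kept in exponential growth in DMEM with 10% fetal calf serum, reseeded in 96-well plates, and settled 24 h. Compounds were added from DMSO stock (final solvent 0.3% v/v) in 2-fold dilutions for 24 h. Viability was read as resorufin fluorescence (ex 544/em 590 nm) and expressed as % of solvent-only control. EC50 came from three independent replicate experiments.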
row,Structure (SMILES),EC50 [µM]
1,COc1cc(O)c(Cc2ccccc2O)c(O)c1C(=O)CCc1ccccc1 [UVARETIN],10.2

# From ChEMBL document CHEMBL4602668, “Oxygenated Cyclohexene Derivatives and Other Constituents from the Roots of Monanthotaxis trichocarpa” (J Nat Prod, 2020)
